Common to all, as to assay type: functional, cell-based
The nature of test [1]: In vitro cytotoxicity against mouse TLX5 lymphoma cells. The gist of the method:
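TLX5 lymphoma cells kept in exponential growth at 2 × 10⁴ cells/mL in RPMI 1640 with 15% fetal calf serum. Cells were dosed with drug in DMSO (10 μL per 2 mL well), triplicate wells per concentration, with DMSO-only controls. After 72 h at 37 °C under 5% CO₂, cells were Coulter-counted. IC₅₀ was taken from % of control growth plots as the mean of two determinations.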

A short description of test [2]: In vitro cytotoxicity against human xeroderma pigmentosum fibroblast cells HMGZip (mer-). The gist of the method: (§1)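 Xeroderma pigmentosum fibroblasts HMGZip 1a (Mer⁻) and HMGhAT 2b (Mer⁺) grown in MEM, plated at 1000 cells/well, and assayed by the method of Baer et al.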
A short description of test [3]: In vitro cytotoxicity against human xeroderma pigmentosum fibroblast cells […] (mer+). The gist of the method:
as §1

We go through 18 compounds from ChEMBL document CHEMBL1135673, “Antitumor imidazotetrazines. 41. Conjugation of the antitumor agents mitozolomide and temozolomide to peptides and lexitropsins bearing DNA major and minor groove-binding structural motifs” (J Med Chem, 2002).

Each structure is given as a SMILES string. Peptide text beside a SMILES is read from it. * marks the point of attachment. X1 = O=C(c1ncn2c(=O)n(CCCl)nnc12)*

For the compound `COC(=O)[C@@H](NC(=O)[C@H](C)NC(=O)c1ncn2c(=O)n(CCCl)nnc12)C(C)C`, the IC50 in test [1] stood at 6.9 µM.
Compound `CC(C)C[C@@H](NC(=O)c1ncn2c(=O)n(CCCl)nnc12)C(=O)O` had a concentration for half-maximal inhibition (IC50) in test [2] of 57 µM.
Same read-out and setting: then `COC(=O)C(CCCCN)NC(=O)c1ncn2c(=O)n(CCCl)nnc12` (stereo not drawn), with 68 µM.
Compound `NC(=O)CNC(=O)c1ncn2c(=O)n(CCCl)nnc12` displayed a 50% inhibitory concentration (IC50) in test [1] of 34 µM.
Regarding `C[C@@H](NC(=O)c1ncn2c(=O)n(CCCl)nnc12)C(=O)O`, in test [2], the IC50 stood at 198 µM.
`COC(=O)C(CO)NC(=O)c1ncn2c(=O)n(CCCl)nnc12` (stereo not drawn): the IC50 in test [1] amounted to 5 µM.
Still for that read-out and setting: then `COC(=O)C(C)NC(=O)c1ncn2c(=O)n(CCCl)nnc12` (stereo not drawn), with 1.5 µM; and `CC(C)(C)NC(=O)c1ncn2c(=O)n(CCCl)nnc12`, with 2 µM.
In turn, `O=C(O)c1ncn2c(=O)n(CCCl)nnc12` showed an IC50 in test [1] of 15.8 µM.
Take `COC(=O)C(CCSC)NC(=O)c1ncn2c(=O)n(CCCl)nnc12` (stereo not drawn): the IC50 in test [1] worked out at 50 µM.
As for `CC(C)[C@H](NC(=O)[C@@H](NC(=O)c1ncn2c(=O)n(CCCl)nnc12)[C@@H](C)O)C(=O)NCC(=O)O`, the IC50 in test [3] is over 500 µM; in test [2], 437 µM.
Regarding `COC(=O)C(Cc1c[nH]c2ccccc12)NC(=O)c1ncn2c(=O)n(CCCl)nnc12` (stereo not drawn), the concentration for half-maximal inhibition (IC50) in test [1] was 3.7 µM.
The same measure, in the same setting: then `CCOC(=O)CNC(=O)c1ncn2c(=O)n(CCCl)nnc12`, with 25 µM.
For `NCCCCC(NC(=O)c1ncn2c(=O)n(CCCl)nnc12)C(=O)O` (stereo not drawn), in test [2], it took 42 µM to reach half-maximal inhibition (IC50).
As to `CC(C)[C@H](NC(=O)[C@@H](NC(=O)c1ncn2c(=O)n(CCCl)nnc12)[C@@H](C)O)C(=O)NCC(=O)N[C@@H](CCCN=C(N)N)C(=O)O` (X1-TVGR-OH), the figures for the half-inhibitory concentration (IC50) in test [3] and in test [2] were over 500 µM and 288 µM, respectively.
For the compound `CC(C)[C@H](NC(=O)[C@@H](NC(=O)c1ncn2c(=O)n(CCCl)nnc12)[C@@H](C)O)C(=O)N[C@@H](CO)C(=O)N[C@@H](CCCN=C(N)N)C(=O)O` (X1-TVSR-OH), the IC50 is over 500 µM in test [3] and 351 µM in test [2].
Turning to `NC(=O)c1ncn2c(=O)n(CCCl)nnc12` [MITOZOLOMIDE], the half-inhibitory concentration (IC50) was 30 µM in test [3], 20 µM in test [2] and 2.5 µM in test [1].
On to `Cn1nnc2c(C(N)=O)ncn2c1=O` [TEMOZOLOMIDE], for which the 50% inhibitory concentration (IC50) in test [1] was found to be 5 µM.

For orientation: IC50 means the point on the concentration scale where inhibition reaches its midpoint. A higher IC50 goes with lower potency.
